Reference: PMC3005096 (Steroids, 2010)
Read-outs that look alike come from different tables or passages of the source.

How the values were obtained:
HaCaT keratinocytes = experiment: Proliferation of HaCaT keratinocytes; format: cell-based, human; conditions: for EC50: read-out: EC50, inhibition of proliferation
SKMEL-188 cells = experiment: [3H]-thymidine incorporation; format: cell-based, human; conditions: SKMEL-188, 72 h, [3H]-thymidine last 4 h
Method in brief: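 SKMEL-188 cells were grown in Ham's F-10 with 5% charcoal-treated FBS and synchronized at G0/G1 in serum-free medium. Compounds were added in fresh medium with 5% charcoal-treated FBS for 72 h. [3H]-thymidine (88.0 Ci/mmol) was present at 0.5 μCi/ml final for the last 4 h. Cells were precipitated with 10% TCA and counted by liquid scintillation. Mean ± SD, n=4; one-way ANOVA and t-test.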

VDR-EGFP fusion protein = target: T1, VDR-EGFP fusion protein (Homo sapiens, UniProt P11473); experiment: VDR translocation into the nucleus; format: cell-based; conditions: SKMEL-188 transduced with pLenti-CMV-VDR-EGFP, 10 nM, 90 min
T1 sequence (P11473 1-427): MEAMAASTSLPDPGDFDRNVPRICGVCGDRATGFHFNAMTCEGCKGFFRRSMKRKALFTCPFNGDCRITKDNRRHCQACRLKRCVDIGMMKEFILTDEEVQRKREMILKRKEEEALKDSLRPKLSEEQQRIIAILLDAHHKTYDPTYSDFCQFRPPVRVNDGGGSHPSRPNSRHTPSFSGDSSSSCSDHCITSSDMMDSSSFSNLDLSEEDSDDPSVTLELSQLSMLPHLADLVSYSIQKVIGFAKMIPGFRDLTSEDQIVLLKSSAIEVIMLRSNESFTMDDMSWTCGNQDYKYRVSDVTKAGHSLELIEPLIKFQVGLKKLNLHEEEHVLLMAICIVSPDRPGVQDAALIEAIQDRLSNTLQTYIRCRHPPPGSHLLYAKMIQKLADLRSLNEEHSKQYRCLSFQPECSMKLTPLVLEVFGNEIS
Method in brief: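 SKMEL-188 cells were stably transduced with a lentiviral CMV-driven VDR-EGFP fusion construct (10 MOI, 6 μg/ml polybrene). They were exposed to compound for 90 min, fixed in 4% paraformaldehyde, mounted and examined by fluorescence microscopy. In at least 10 fields, cells with fluorescent nuclei were counted and expressed as % of total cells. Student's t-test.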

melanoma SKMEL-188 = experiment: Colony forming assay; format: cell-based, human; conditions: SKMEL-188, 0.1, 10 and 1000 nM, 6-10 days
Method in brief: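 SKMEL-188 cells were plated at 500 cells/well in 12-well plates in F10 medium with charcoal-stripped FBS and antibiotic-antimycotic, at 37°C in 5% CO2. They were treated at 0.1, 10 and 1000 nM, with matched ethanol dilution as vehicle control, and grown 6–10 days. Colonies were stained with 0.1% […], then counted and sized from photographs. CFU = colonies/cells plated ×100. Mean ± SEM, n=3 or 4.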

[1] = tested on: AbC1 cell line derived from Bomirski hamster melanoma; experiment: [3H]-thymidine incorporation; format: cell-based

Row | SMILES | EC50 (HaCaT keratinocytes; Homo sapiens) [nM] | effect on proliferation of HaCaT cells (HaCaT keratinocytes) | inhibition of DNA synthesis (SKMEL-188 cells) | translocation of VDR-GFP fusion protein into the nucleus (VDR-EGFP fusion protein) | EC50 (HaCaT keratinocytes) [nM] | inhibition of colony formation (melanoma SKMEL-188) | inhibition of DNA synthesis [1]
1 | C=C1/C(=C\C=C2/CCC[C@]3(C)[C@@H]([C@H](C)CCCC(C)(C)O)CC[C@@H]23)C[C@@H](O)C[C@@H]1O [1,25(OH)2D3, reference compound] | 180 |  |  |  |  |  | 
2 | C[C@]12CC[C@H]3C(=CC=C4C[C@@H](O)CC[C@@]43C)[C@@H]1CC[C@@H]2C(=O)CO [21(OH)7DHP, 3β, 21-Dihydroxypregna-5,7-dien-20-one] | > 1000 | no effect | inhibited DNA synthesis | induced translocation |  |  | 
3 | C=C1CC[C@H](O)C/C1=C/C=C1\CCC[C@]2(C)[C@@H](C(=O)CO)CC[C@@H]12 [21(OH)pD, (5Z,7E)-3β,21-Dihydroxy-9,10-secopregna-5,7,10(19)-trien-20-one] |  |  | inhibited DNA synthesis | efficient translocation | 40 | best inhibition | 
4 | C[C@]12CC[C@@H]3C(=CC=C4C[C@@H](O)CC[C@]43C)[C@@H]1CC[C@@H]2C(=O)CO [21(OH)pL, 3β,21-Dihydroxy-9β,10α-pregna-5,7-dien-20-one] | > 1000 | no effect | highest inhibitory potency | significantly lower |  | less potent inhibitory effect | efficiently inhibited DNA synthesis
